Results reported in ChEMBL document CHEMBL5032502, “Syntheses, Biological Evaluations, and Mechanistic Studies of Benzo[c][1,2,5]oxadiazole Derivatives as Potent PD-L1 Inhibitors with In Vivo Antitumor Activity” (J Med Chem, 2021).
Calls of active or inactive are those of the source. No cut-off for these calls is given here.

Experiments:
[1] = target: Programmed cell death protein 1/Programmed cell death 1 ligand 1 (Homo sapiens, UniProt Q9NZQ7); test: Inhibition of human PD-1/PD-L1 interaction assessed as blockade activity incubated for 15 mins by HTRF assay; type: protein-complex assay
Programmed cell death protein 1/Programmed cell death 1 ligand 1, sequence (Q15116 whole entry): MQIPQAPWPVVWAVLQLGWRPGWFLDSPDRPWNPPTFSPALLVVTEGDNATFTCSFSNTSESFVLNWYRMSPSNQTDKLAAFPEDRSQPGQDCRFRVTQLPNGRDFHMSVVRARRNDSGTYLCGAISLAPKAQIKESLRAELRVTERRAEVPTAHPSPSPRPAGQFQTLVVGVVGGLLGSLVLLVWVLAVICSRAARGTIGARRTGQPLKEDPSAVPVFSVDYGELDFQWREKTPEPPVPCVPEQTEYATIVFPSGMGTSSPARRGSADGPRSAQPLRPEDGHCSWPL
Programmed cell death protein 1/Programmed cell death 1 ligand 1, sequence (Q9NZQ7 whole entry): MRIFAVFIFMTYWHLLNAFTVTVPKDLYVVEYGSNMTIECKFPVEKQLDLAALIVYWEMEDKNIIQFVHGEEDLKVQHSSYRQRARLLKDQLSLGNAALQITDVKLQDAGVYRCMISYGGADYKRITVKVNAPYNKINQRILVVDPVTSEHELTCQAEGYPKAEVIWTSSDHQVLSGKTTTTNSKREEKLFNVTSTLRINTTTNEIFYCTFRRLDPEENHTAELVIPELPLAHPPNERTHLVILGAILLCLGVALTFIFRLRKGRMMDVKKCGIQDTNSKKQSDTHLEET
Summary of the method: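 Tag1-PD-L1 and Tag2-PD-1 proteins preincubated with compound (0.1 nM to 10 μM, triplicate) 15 min at room temperature, then anti-Tag1-Eu³⁺/anti-Tag2-XL665 added for 2 h at room temperature. Excitation 337 nm, emission 665 and […]. Signal taken as 665/615 ratio ×10 000; IC50 fitted from inhibition rates.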

[2] = Half life in Sprague-Dawley rat at 9 mg/kg, iv measured upto 24 hrs by LC-MS analysis; type: ADME, organism-based; details: in vivo
Summary of the method: (§1)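 Male animals fasted 12 h before dosing. Plasma levels measured by LC-MS, with the prodrug quantified as the parent acid. Mean ± SEM, n = 3.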

[3] = Tmax in Sprague-Dawley rat at 45 mg/kg, po measured upto 24 hrs by LC-MS analysis; type: ADME, organism-based; details: in vivo
Summary of the method: (§2)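 Male Sprague-Dawley rats or C57BL/6 mice fasted 12 h before dosing, given oral (po) or intravenous (iv) doses. Plasma levels measured by LC-MS. Parameters reported as mean ± SEM, n = 3.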

[4] = AUC (0 to t) in Sprague-Dawley rat at 45 mg/kg, po measured upto 24 hrs by LC-MS analysis; type: ADME, organism-based; parameters: route oral, dose 45 mg/kg, time <=24; details: in vivo; summary of the method: as §1
[5] = Oral bioavailability in Sprague-Dawley rat at 45 mg/kg measured upto 24 hrs by LC-MS analysis; type: ADME, organism-based; details: in vivo; summary of the method: as §2
[6] = Acute toxicity in C57BL/6 mouse assessed as mortality at 2000 mg/kg, po observed for 30 days; type: organism-based; details: in vivo, 720 h, time 30 day
Summary of the method: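 Healthy C57BL/6 mice got a single oral 2000 mg/kg dose. Mortality and body weight were then recorded over a 30-day observation period.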

[7] = Subacute toxicity in C57BL/6 mouse assessed as mortality at 2000 mg/kg, po observed for 30 days; type: organism-based; details: in vivo, 720 h, time 30 day
[8] = Toxicity in C57BL/6 mouse assessed as effect on ALT level at 2000 mg/kg, po observed for 30 days; type: organism-based; details: in vivo, 720 h, time 30 day
[9] = Toxicity in C57BL/6 mouse assessed as effect on creatinine kinase level at 2000 mg/kg, po observed for 30 days; type: organism-based; details: in vivo, 720 h, time 30 day
B16-F10 = test: Antitumor activity against mouse B16-F10 cells implanted in C57BL/6 mouse assessed as tumor growth inhibition at 15 mg/kg, po measured after 18 days; type: functional; details: 432 h, time 18 day, read-out: TGI
Summary of the method: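 Female C57BL/6J mice, 8 weeks old, injected dorsally with 1 × 10⁶ B16-F10 cells in PBS. Daily oral gavage started the same day (day 1), in 0.5% CMC-Na vehicle. Tumour size and body weight recorded daily, volume = 0.5 × L × W². Sacrifice on day 18, tumours excised and weighed. TGI = (1 − Vt/Vv) × 100.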

MC-38 [10] = test: Antitumor activity against mouse MC38 cells implanted in C57BL/6 mouse assessed as tumor growth inhibition at 300 mg/kg, po measured after 18 days; type: functional; details: MC-38, po, 432 h, time 18 day, read-out: TGI
Summary of the method: (§3)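 Female C57BL/6J mice, 8 weeks old, injected dorsally with 1 × 10⁶ MC38 cells in PBS. At 50 mm³, randomized to CMC-Na vehicle, 50, 150 or 300 mg/kg by daily oral gavage. Tumours measured every two days, volume = 0.5 × L × W². Sacrifice after 18 days of treatment. TGI = (1 − Vt/Vv) × 100. n = 8−10.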

MC-38 [11] = test: Antitumor activity against mouse MC38 cells implanted in C57BL/6 mouse assessed as tumor growth inhibition at 150 mg/kg, po measured after 18 days; type: functional; details: MC-38, po, 432 h, time 18 day, read-out: TGI; summary of the method: as §3
MC-38 [12] = test: Antitumor activity against PD-L1 humanized mouse MC38 cells implanted in PD-L1 humanized C57BL/6 mouse assessed as tumor growth inhibition at 25 mg/kg, po measured after 30 days; type: functional; details: MC-38, po, 720 h, time 30 day, read-out: TGI
Summary of the method: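 PD-L1-humanized C57BL/6 mice given 1 × 10⁶ MC38-hPD-L1(Tg)-mPDL1(KO) cells in the right flank. Once tumours reached 50 mm³, randomized into three groups: CMC-Na vehicle, 25 or 50 mg/kg by daily oral gavage for 30 days. TGI from mean tumour volume of treated versus vehicle groups. n = 6.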

MC-38 [13] = test: Antitumor activity against PD-L1 humanized mouse MC38 cells implanted in PD-L1 humanized C57BL/6 mouse assessed as tumor growth inhibition at 25 mg/kg, po measured after 27 days; type: functional; details: MC-38, po, 648 h, time 27 day, read-out: TGI
Summary of the method: (§4)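 Female PD-L1-humanized C57BL/6 mice, 6 weeks old, injected in the right flank with 1 × 10⁶ MC38-hPD-L1(Tg)-mPDL1(KO) cells in PBS. At 50 mm³ tumours, animals randomized to 0.5% CMC-Na vehicle or drug by daily oral gavage. Tumours measured twice weekly, volume = 0.5 × L × W². Sacrifice on day 27. TGI = (1 − Vt/Vv) × 100. n = 8.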

MC-38 [14] = test: Antitumor activity against PD-L1 humanized mouse MC38 cells implanted in PD-L1 humanized C57BL/6 mouse assessed as tumor growth inhibition at 5 mg/kg, po measured after 27 days; type: functional; details: MC-38, po, 648 h, time 27 day, read-out: TGI; summary of the method: as §4
MC-38 [15] = test: Antitumor activity against mouse MC38 cells xenografted in C57BL/6 mouse assessed as reduction in mMDSC cells at 25 mg/kg, po by flow cytometry analysis; type: functional, organism-based
Summary of the method: (§5)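 Tumours taken from PD-L1-humanized mice carrying MC38-hPD-L1 tumours and dosed orally at 5 or 25 mg/kg daily. Tissue digested to single cells, red cells lysed with ACK buffer, Fc blocked. Surface stain 60 min for CD45, CD3, CD4, CD8, CD335, CD11b, Ly6G, Ly6C and F4/80, with a viability dye. Intracellular FOXP3 stain after permeabilization. Mean ± SEM, n = 7−8, one-way ANOVA.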

MC-38 [16] = test: Antitumor activity against mouse MC38 cells xenografted in C57BL/6 mouse assessed as reduction in gMDSC cells at 25 mg/kg, po by flow cytometry analysis; type: functional, organism-based; summary of the method: as §5
MC-38 [17] = test: Antitumor activity against mouse MC38 cells xenografted in C57BL/6 mouse assessed as reduction in macrophages at 25 mg/kg, po by flow cytometry analysis; type: functional, organism-based; summary of the method: as §5
MC-38 [18] = test: Antitumor activity against mouse MC38 cells xenografted in C57BL/6 mouse assessed as change in regulatory T cells at 25 mg/kg, po by flow cytometry analysis; type: functional, organism-based; summary of the method: as §5
[19] = Half life in C57BL/6 mouse at 2 mg/kg, iv measured upto 24 hrs by LC-MS analysis; type: ADME, organism-based; details: in vivo; summary of the method: as §1
[20] = Clearance in C57BL/6 mouse at 2 mg/kg, iv measured upto 24 hrs by LC-MS analysis; type: ADME, organism-based; details: in vivo; summary of the method: as §1
[21] = Tmax in C57BL/6 mouse at 10 mg/kg, po measured upto 24 hrs by LC-MS analysis; type: ADME, organism-based; details: in vivo; summary of the method: as §2
[22] = Subacute toxicity in C57BL/6 mouse assessed as organ weight change po observed for 30 days; details: in vivo, 720 h
[23] = Toxicity in C57BL/6 mouse assessed as body weight loss at 2000 mg/kg, po observed for 30 days; details: in vivo, 720 h

In the case of `CCOC(=O)[C@@H](CO)NCc1cc(Cl)c(OCc2cccc(-c3ccccc3)c2Br)cc1OCc1ccc2nonc2c1.Cl`, the IC50 [1] is reported as 426 nM, the half-life [2] is reported as 301 min and the Tmax [3] is reported as 4 h. For the same compound, the AUC(0-t) at 24 h [4] was 2860 ng·h/mL, the bioavailability [5] was 9.12% and the Activity [6] was “Non-Toxic”. The Activity [7] was “Non-Toxic”, the Activity [8] was “Non-Toxic” and the Activity [9] was “Non-Toxic”. For the same compound, the inhibition in vivo at 15 mg/kg (B16-F10) was 45.8%, the inhibition in vivo at 300 mg/kg (MC-38 [10]) was 48.9% and the inhibition in vivo at 150 mg/kg (MC-38 [11]) was 55.1%. The inhibition in vivo at 25 mg/kg (MC-38 [12]) was 44.2%, the inhibition in vivo at 25 mg/kg (MC-38 [13]) was 32.5% and the inhibition in vivo at 5 mg/kg (MC-38 [14]) was 19.3%. The Activity (MC-38 [15]) was “Active”, the Activity (MC-38 [16]) was “Active” and the Activity (MC-38 [17]) was “Active”. The Activity (MC-38 [18]) was “inactive”, the half-life [19] was 123 min and the clearance [20] was 28.7 mL/min/kg. For the same compound, the Tmax [21] was 1 h, the Activity [22] was “Non-Toxic” and the Activity [23] was “Non-Toxic”.
